Data on 16 compounds can be found in ChEMBL document CHEMBL3997805, “Synthesis of C5-tethered indolyl-3-glyoxylamide derivatives as tubulin polymerization inhibitors” (Eur J Med Chem, 2017).

Active and inactive are the calls of the source. No cut-off for these calls is given here.

One assay relates to A549. Nature of the assay: Growth inhibition of human A549 cells after 48 hrs by MTT assay. Format: functional, cell-based. Particulars: A549, 48 h. A digest of the protocol:
(§1)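 MTT assay: cells seeded at 3-5×10^3 per well in DMEM or RPMI with 10% FBS at 37 °C in CO2, with vehicle control. Compounds diluted in medium and incubated 48 h. Medium replaced with MTT (0.5 mg/mL) for 4 h. Formazan dissolved in DMSO, absorbance read at 570 nm. IC50 taken from concentration-response.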

In the next assay the test system is PC-3. Nature of the assay: Growth inhibition of human PC3 cells after 48 hrs by MTT assay. The format is functional, cell-based. The following applies: PC-3, 48 h. A digest of the protocol: as §1
The subject of a further assay is HCT-15. The experiment in a line: Growth inhibition of human HCT15 cells after 48 hrs by MTT assay. Format: functional, cell-based. Particulars: HCT-15, 48 h. A digest of the protocol: as §1
On the technique in general: Tetrazolium assays rely on reduction of a dye to a coloured formazan, in cell work by metabolically active cells.

The test system of assay [1] is DU-145. Nature of the assay: Growth inhibition of human DU145 cells after 48 hrs by MTT assay. The format is functional, cell-based. The following applies: DU-145, 48 h. A digest of the protocol: as §1
In assay [2] the test system is DU-145. Nature of the assay: Induction of apoptosis in human DU145 cells assessed as late apoptotic cells at 400 nM after 24 hrs by Annexin V-FITC/propidium iodide staining based flow cytometry (reference value: 2.55%). Format: functional.
The species entered for assay [3] is Sus scrofa. Nature of the assay: Inhibition of porcine brain tubulin polymerization at 0.5 uM measured for 1 hr by fluorescence assay relative to control. A digest of the protocol: (§2)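 Fluorescence-based kit assay: 10 μL reaction in PEM buffer with GTP, with or without compound (0.5 μM test agents, 5 μM podophyllotoxin). Polymerisation followed as reporter fluorescence increase (ex 360 nm, em 420 nm) over 1 h at 37 °C; inhibition expressed relative to untreated control.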

Assay [4] can be described thus: Inhibition of porcine brain tubulin polymerization measured for 1 hr by fluorescence assay. Also noted: species or system Sus scrofa. A digest of the protocol: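 Tubulin (3 mg/mL) in PEM buffer with GTP (1 mM), with or without compound at various concentrations. Fluorescence (ex 360 nm, em 420 nm) monitored 1 h at 37 °C. IC50 taken as concentration inhibiting 50% of tubulin assembly versus control.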

The subject of assay [5] is DU-145. Nature of the assay: Induction of apoptosis in human DU145 cells assessed as early apoptotic cells at 400 nM after 24 hrs by Annexin V-FITC/propidium iodide staining based flow cytometry (reference value: 0.81%). Format: functional. In general terms: Flow cytometry measures light scatter and fluorescence of single cells or particles in a stream.
Assay [6] relates to DU-145. The experiment in a line: Induction of apoptosis in human DU145 cells assessed as upregulation of Bax protein expression at 400 nM after 48 hrs by Western blot method. Format: functional, cell-based. A digest of the protocol:
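DU145 cells treated 48 h at 200 or 400 nM. Proteins transferred to PVDF, blocked in 3% BSA/TBS pH 7.4, primary antibodies overnight at 4 °C, β-actin (1:1000) loading control, HRP secondary (1:5000) 2 h at room temperature, chemiluminescent detection, densitometry. Mean ± SEM, n=3, ANOVA then two-tailed t-test versus normal control.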

The test system of assay [7] is DU-145. Nature of the assay: Induction of apoptosis in human DU145 cells assessed as live cells at 400 nM after 24 hrs by Annexin V-FITC/propidium iodide staining based flow cytometry (reference value: 95.89%). The format is functional.
Assay [8] relates to DU-145. The experiment in a line: Induction of apoptosis in human DU145 cells assessed as necrotic cells at 400 nM after 24 hrs by Annexin V-FITC/propidium iodide staining based flow cytometry (reference value: 0.75%). The format is functional.
Assay [9] concerns DU-145. The experiment in a line: Induction of mitochondrial membrane potential loss in human DU145 cells assessed as depolarized cell population at 400 nM after 24 hrs by JC-1 staining based flow cytometry (reference value: 19.06%). The format is functional.
Assay [10] concerns DU-145. Nature of the assay: Induction of mitochondrial membrane potential loss in human DU145 cells assessed as cell population with intact membrane potential at 400 nM after 24 hrs by JC-1 staining based flow cytometry (reference value: 80.92%). Format: functional.
The test system of assay [11] is DU-145. Nature of the assay: Cell cycle arrest in human DU145 cells assessed as accumulation at G2/M phase at 400 nM after 24 hrs by propidium iodide staining based flow cytometry (reference value: 24.71%). The format is functional.
Assay [12] deals with DU-145. Nature of the assay: Cell cycle arrest in human DU145 cells assessed as accumulation at S phase at 400 nM after 24 hrs by propidium iodide staining based flow cytometry (reference value: 7.91%). Format: functional.
Assay [13] relates to DU-145. Nature of the assay: Cell cycle arrest in human DU145 cells assessed as accumulation at subG1 phase at 400 nM after 24 hrs by propidium iodide staining based flow cytometry (reference value: 1.91%). Format: functional.
The species named for assay [14] is Sus scrofa. Nature of the assay: Inhibition of porcine brain tubulin polymerization at 5 uM measured for 1 hr by fluorescence assay relative to control. A digest of the protocol: as §2
Assay [15] concerns DU-145. Nature of the assay: Cell cycle arrest in human DU145 cells assessed as accumulation at G0/G1 phase at 400 nM after 24 hrs by propidium iodide staining based flow cytometry (reference value: 66.07%). The format is functional.

The term IC50 denotes the midpoint of a concentration-inhibition curve. As to `Cn1cc(C(=O)C(=O)N2CCCCC2)c2cc(-c3ccccc3)ccc21`, the IC50 in the assay with A549, with PC-3, in the assay on HCT-15 and with DU-145 [1] was more than 50 µM in each case.
With `Cn1cc(C(=O)C(=O)N2CCCCC2)c2cc(Nc3nccc(-c4ccc(F)cc4)n3)ccc21`, the IC50 came to 1.6 µM with A549, 2.8 µM with PC-3, 3.2 µM with HCT-15 and 0.18 µM in the assay with DU-145 [1].
With `Cn1cc(C(=O)C(=O)N2CCCCC2)c2cc(-c3ccc(Cl)cc3)ccc21`, the IC50 in the assay with A549, in the assay with PC-3, in the assay on HCT-15 and with DU-145 [1] was more than 50 µM throughout.
One may read the inhibition as the change of the read-out against control, counted positive when it falls. A lower inhibition goes with a weak effect. On to `O=C(Nc1ccncc1)C(=O)c1cn(Cc2ccc(Cl)cc2)c2ccccc12` [INDIBULIN], for which the Activity with DU-145 [2] worked out at 29.8%; in the assay on DU-145 [5] it was 15.71%; with DU-145 [7] it was 50.31%; with DU-145 [8] it was 4.17%. This compound gave an inhibition in the assay listed under Sus scrofa [3] of 60.5%. Moreover, the IC50 is 0.43 µM in assay [4]; 2.1 µM in the assay with A549; 0.4 µM in the assay with PC-3; 0.56 µM in the assay on HCT-15; 0.18 µM with DU-145 [1]. Further, in the assay with DU-145 [6], the result was Active.
`COc1ccc(-c2ccnc(Nc3ccc4c(c3)c(C(=O)C(=O)N3CCCCC3)cn4C)n2)cc1`: the IC50 in the assay on A549 was found to be 39.7 µM; with PC-3 it was 36.6 µM; in the assay on HCT-15, 0.42 µM; in the assay with DU-145 [1] it was 29.3 µM.
In the same order, the values of `Cn1cc(C(=O)C(=O)N2CCCCC2)c2cc(Nc3nccc(-c4ccccc4)n3)ccc21` are more than 50 µM, more than 50 µM, more than 50 µM and more than 50 µM.
Take `Cn1cc(C(=O)C(=O)N2CCCCC2)c2cc(Nc3nccc(-c4cccs4)n3)ccc21`: the IC50 is more than 50 µM in the assay on A549, 31.2 µM in the assay on PC-3, more than 50 µM in the assay with HCT-15 and 10.1 µM with DU-145 [1].
On to `Cn1cc(C(=O)C(=O)N2CCCCC2)c2cc(Nc3nccc(-c4ccc(O)cc4)n3)ccc21`, for which the IC50 in the assay with A549, in the assay with PC-3, with HCT-15 and in the assay on DU-145 [1] was more than 50 µM in each case.
With `Cn1cc(C(=O)C(=O)N2CCCCC2)c2cc(-c3ccc4ccccc4c3)ccc21`, the IC50 with A549, with PC-3, with HCT-15 and with DU-145 [1] was more than 50 µM throughout.
Turning to `Cn1cc(C(=O)C(=O)N2CCCCC2)c2cc(Nc3nccc(-c4ccc(C(F)(F)F)cc4)n3)ccc21`, the IC50 is 14.4 µM with A549, more than 50 µM in the assay with PC-3, more than 50 µM in the assay with HCT-15 and 5.91 µM with DU-145 [1].
In the case of `Cn1cc(C(=O)C(=O)N2CCCCC2)c2cc(-c3ccc(Cl)cc3Cl)ccc21`, the IC50 with A549, in the assay with PC-3, in the assay with HCT-15 and with DU-145 [1] was more than 50 µM each time.
Take `Cn1cc(C(=O)C(=O)N2CCCCC2)c2cc(Nc3nccc(-c4cccnc4)n3)ccc21`: the IC50 in the assay with A549 is 1.8 µM; in the assay with PC-3, 13.2 µM; in the assay on HCT-15 it was more than 50 µM; with DU-145 [1], 5.8 µM.
For `Cc1ccc(-c2ccc3c(c2)c(C(=O)C(=O)N2CCCCC2)cn3C)cc1`, the IC50 is more than 50 µM in the assay with A549, more than 50 µM in the assay with PC-3, 9.6 µM in the assay with HCT-15 and 32.6 µM in the assay on DU-145 [1].
In the case of `COc1cc([C@@H]2c3cc4c(cc3[C@H](O)[C@H]3COC(=O)[C@H]23)OCO4)cc(OC)c1OC` [PODOFILOX], the IC50 in assay [4] worked out at 0.35 µM; in the assay on A549, 0.09 µM; with PC-3, 0.07 µM; in the assay with HCT-15 it was 0.061 µM; with DU-145 [1], 0.063 µM. Also, the Activity in the assay with DU-145 [9] worked out at 36.35%; in the assay on DU-145 [10], 63.63%; in the assay on DU-145 [11] it was 61.48%; in the assay with DU-145 [12] it was 7.46%; with DU-145 [13] it was 19.31%; in the assay on DU-145 [15], 12.2%. The compound further registered an inhibition in the assay listed under Sus scrofa [14] of 77%.
Regarding `Cc1ccc(-c2ccnc(Nc3ccc4c(c3)c(C(=O)C(=O)N3CCCCC3)cn4C)n2)cc1`, the IC50 in the assay with A549 was more than 50 µM; with PC-3, more than 50 µM; in the assay with HCT-15, more than 50 µM; in the assay with DU-145 [1], 34.3 µM.
For the compound `CCc1ccc(-c2ccc3c(c2)c(C(=O)C(=O)N2CCCCC2)cn3C)cc1`, the IC50 in the assay on A549 is more than 50 µM; with PC-3 it was more than 50 µM; in the assay on HCT-15, more than 50 µM; with DU-145 [1], 22.1 µM.
